Variants at the floor of the assay were thinned out.

The source of these data is the RNAGym collection of RNA variant scans (doi:10.1101/gad.245936.114).

The chains are these.
B1: tRNA (parent)
chain: CUCUCGGUAGCCAAGUUGGUUUAAGGCGCAAGACUUUAAUUUAUCACUACGAAAUCUUGAGAUCGGGCGUUCGACUCGCCCCCGGGAGAUUUUUUCCUCGAGCAA

The variants in the series derive from B1. As to the kind of experiment: nonsense suppression (GFP-seq) (ratio to wild type); higher = more function; SUP4oc tRNA, yeast GFP reporter sort-seq. An outline of the steps: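 Yeast were grown in raffinose/galactose medium with 80 mg/L adenine, each strain bearing a genome-integrated ochre-suppressor tRNA variant from a ~3% random-mutation library, a galactose-driven GFP ochre reporter, and RFP. After sorting into GFP/RFP bins, every bin was sequenced on an Illumina platform at phred ≥30. The GFPSEQ value, a measure of nonsense suppression, is the weighted bin median GFP/RFP relative to the unmutated parent tRNA, using each variant's estimated cell share per bin as the weight. Only variants with ≥100 reads and ≥30 cells were included.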
In the case of CUCUCGGUAGCCAAGUUGGUGUAAGGCGCAAGUCUUUAAUUUAUCACUACGAAAUCCAGAGAUCGGGCGUUCGACUCGCCCCCGGGAGGUUUUUUCCUCGAGCAA [U21G A33U U57C U58A A89G], the nonsense suppression is at most 0.026.

Turning to CUCUCGGUAGCCAAGUUGGUGUAAGGCGCAAGACUUUAAUUUAUCACUACGAAAUCUUGAGAUCGGGCGUUCGACUCGCCCCCGGGGGAUUUUUUCCUCGAGCAA [U21G A87G], the nonsense suppression stood at 0.172. Regarding CUCUCGGUAGCCAAGUUGGUUAAAGGCGCUAGACUUUAAUUUAUCACUACGAAAUCUUGAGAUCGGGCGUUCGACUCGCCCCCGGGAGAUUUUUUCCUCGAGCAA [U22A A30U], the nonsense suppression worked out at 0.177. Consider CUCUCGGUAGCCAAGUUGGUUAAAGGCGCGAGACUUUAAUUUAUCACUACGAAAUCUUGAGAUCGGGCGUUCGACUCGCCCCCGGGAGAUUUUUUCCUCGAGCAA [U22A A30G], for which the nonsense suppression was 0.677. As to CUCUCGGUAGCCAAGUUGGUGUAAGGCGCAAGACUUUAAUUUAUCACUACGAAAUCUUGAGAUCGCGCGUUCGACUCGCCCCCGGGAGAUUUUUUCCUCGAGCAA [U21G G66C], the nonsense suppression is at most 0.026. Consider CUCUCGGUAGCCAAGUUGGUUAAAGGCGCAAGUCUUUAAUUUAUCACUACGAAAUCUUGAGAUCGGGCGUUCGACUCGCCCCCGGGAGCUUUUUUCCUCGAGCAA [U22A A33U A89C], for which the nonsense suppression was at most 0.026. On to CUCUCGGUAGCCAAGUUGGUGUAAGGCGCAAGACUUUAAUUUAUCACUACGAAAUCUUGAGAUCGGGCGCUCGACUCGCCCCCGGGAGAUUUUUUCCUCGAGCAA [U21G U70C], for which the nonsense suppression was at most 0.026.

As to CUCUCGGUAGCCAAGUUGGUGUAAGGCGCAAGACUUUAAUUUAUCACUACGAAAUCUUGAGAUCGGGCGUCCGACUCGCCCCCGGGAGAUUUUUUCCUCGAGCAA [U21G U71C], the nonsense suppression is 0.0265. For the variant CUCUCGGUAGCCAAGUUGGUGUAAGGCGCAAGACUUUAAUUUAUCACUACGAAAUCUUGAGAUCGGGCGUUCGAGUCGCCCCCGGGAGAUUUUUUCCUCGAGCAA [U21G C75G], the nonsense suppression is 1.05. Take CUCUCGGUAGCCAAGUUGGUGUAAGGCGCAAGACUUUAAUUUAUCACUACGAAAUCUUGAGAUCGGGCGUUCGAAUCGCCCCCGGGAGAUUUUUUCCUCGAGCAA [U21G C75A]: the nonsense suppression worked out at 1.06. In the case of CUCUCGGUAGCCAAGUUGGUGUAAGGCGCAAGACUUUAAUUUAUCACUACGAAAUCUUGGGAUCGGGCGUUCGACUCGCCCCCGGGAGAUUUUUUCCUCGAGCAA [U21G A60G], the nonsense suppression came to 0.0299.

For the variant CUCUCGGUAGCCAAGUUGGUGUAAGGCGCAAGACUUUAAUUUAUCACUACGAAAUCUUGCGAUCGGGCGUUCGACUCGCCCCCGGGAGAUUUUUUCCUCGAGCAA [U21G A60C], the nonsense suppression turned out to be 0.0285. Regarding CUCUCGGUAGCCAAGUUGGUGUAAGGCGCAAGACUUUAAUUUAUCACUACGAAAUCUUGUGAUCGGGCGUUCGACUCGCCCCCGGGAGAUUUUUUCCUCGAGCAA [U21G A60U], the nonsense suppression worked out at 0.96.

For CUCUCGGUAGCCAAGUUGGUGUAAGGCGCUAGACUUUAAUUUAUCACUACGAAAUCUUGAGAUCGGGCGUUCGACUCGCCCCCGGGAGAUUUUUUCCUCGAGCAA [U21G A30U], the nonsense suppression is at most 0.026. Take CUCUCGGUAGCCAAGUUGGUGUAAGGCGCGAGACUUUAAUUUAUCACUACGAAAUCUUGAGAUCGGGCGUUCGACUCGCCCCCGGGAGAUUUUUUCCUCGAGCAA [U21G A30G]: the nonsense suppression was determined as 0.227. For CUCUCGGUAGCCAAGUUGGUGUAAGGCGCAAGACUUUAAUUUAUCACUACGAAAUCUUGAGAUCAGGCGUUCGACUCGCCCCCGGGAGAUUUUUUCCUCGAGCAA [U21G G65A], the nonsense suppression amounted to 0.0483. Regarding CUCUCGGUAGCCAAGUUGGUUAACGGCGCAAGACUUUAAUUUAUCACUACGAAAUCUUGAGAUCGGGUGUUCGACUCGCCCCCGGGAGAUUUUUUCCUCGAGCAA [U22A A24C C68U], the nonsense suppression was found to be 0.215. With CUCUCGGUAGCCAAGUUGGUGUAAGGCGCAAGACUUUAAUUUAUCACUACGAAAUCUUGAGAUCGGGCUUUCGACUCGCCCCCGGGAGAUUUUUUCCUCGAGCAA [U21G G69U], the nonsense suppression is at most 0.026.

As for CUCUCGGUAGCCAAGUUGGUUAAAGGCGCAGGACUUUAAUUUAUCACUACGAAAUCUUGAGAUCGGGCGUUCGACUCGCCCCCGGGAGAUUUUUUCCUCGAGCAA [U22A A31G], the nonsense suppression came to 1.05.

Consider CUCUCGGUAGCCAAGUUGGUGUAAGGCGCAGGACUUUAAUUUAUCACUACGAAAUCUUGAGAUCGGGCGUUCGACUCGCCCCCGGGAGAUUUUUUCCUCGAGCAA [U21G A31G], for which the nonsense suppression was determined as 0.77. CUCUCGGUAGCCAAGUUGGUGUAAGGCGCAAGACUUUAAUUUAUCACUACGAACUCUUGAGAUCGGGCGUUCGACUCGCCCCCGGGAGAUUUUUUCCUCGAGCAA [U21G A54C]: the nonsense suppression is 0.764.

Consider CUCUCGGUAGCCAAGUUGGUGUAAGGCGCAAGGUUUUAAUUUAUCACUACGAAAUCUUGAGAUCCGGCGUUCGACUCGCCCCCGGGAGAUUUUUUCCUCGAGCAA [U21G A33G C34U G65C], for which the nonsense suppression is at most 0.026.

With CUCUCGGUAGCCAAGUUGGUGUAAGGCACAAGACUUUAAUUUAUCACUACGAAAUCUUGAGAUCGGGCGUUCGACUCGCCCCCGGGAGAUUUUUUCCUCGAGCAA [U21G G28A], the nonsense suppression was 1.14. For CUCUCGGUAGCCAAGUUGGUGUAAGGCCCAAGACUUUAAUUUAUCACUACGAAAUCUUGAGAUCGGGCGUUCGACUCGCCCCCGGGAGAUUUUUUCCUCGAGCAA [U21G G28C], the nonsense suppression stood at 0.211.

CUCUCGGUAGCCAAGUUGGUGUAAGGCGCAAGACUUUAAUUUAUCACUACGAAAUCUUGAGAUCGGGCGUUCGACUCGCCCCUGGGAGAUUUUUUCCUCGAGCAA [U21G C83U]: the nonsense suppression stood at 0.0839.

As for CUCUCGGUAGCCAAGUUGGUUACAGGCGCAAGACUUUAAUUUAUCACUACGAAAUCUUGAGAUCGGGCGUUCGACUCGCCCCCGGGAGAUUUUUUCCUCGAGCAA [U22A A23C], the nonsense suppression is 0.153. Regarding CUCUCGGUAGCCAAGUUGGUGUAAGGCGCAAGACUUUAAUUUAUCACUACGAAAUCGUGAGAUCGGGCGUUCGACUCGCCCCCGGGAGAUUUUUUCCUCGAGCAA [U21G U57G], the nonsense suppression was at most 0.026.
